Test results from ChEMBL document CHEMBL1125449, “Substitution on the Phe3 aromatic ring in cyclic delta opioid receptor-selective dermorphin/deltorphin tetrapeptide analogues: electronic and lipophilic requirements for receptor affinity” (J Med Chem, 1992).
Positions of bridges follow the written chain, without caps; N, C: chain ends. Non-standard residues stand in square brackets, D forms with d. Residues, ends and D or L forms follow the SMILES beside them. Phe(4-NO2) = N[C@@H](Cc1ccc([N+](=O)[O-])cc1)C(=O)O; Phe(4-tBu) = CC(C)(C)c1ccc(C[C@H](N)C(=O)O)cc1; Phe(4-Cl) = N[C@@H](Cc1ccc(Cl)cc1)C(=O)O; Phe(3-F) = N[C@@H](Cc1cccc(F)c1)C(=O)O; Phe(4-F) = N[C@@H](Cc1ccc(F)cc1)C(=O)O; Phe(4-Me) = Cc1ccc(C[C@H](N)C(=O)O)cc1; Phe(2-F) = N[C@@H](Cc1ccccc1F)C(=O)O; mTyr = N[C@@H](Cc1cccc(O)c1)C(=O)O; Pen = CC(C)(S)[C@H](N)C(=O)O

What was measured:
Mu-type opioid receptor [1] = target: T1, Mu-type opioid receptor (Cavia porcellus, UniProt P97266); experiment: Compound was tested for the inhibition of [3H]- [D-Ala2, N-MePhe4, Gly5-ol]-enkephalin (DAMGO) binding to Opioid receptor mu 1 in guinea pig brain homogenates; format: tissue-based
T1 sequence (P97266 whole entry): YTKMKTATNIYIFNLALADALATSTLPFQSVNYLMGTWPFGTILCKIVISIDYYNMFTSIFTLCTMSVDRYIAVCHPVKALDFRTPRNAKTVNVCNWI

[2] = target: T2, Kappa-type opioid receptor (Cavia porcellus, UniProt P41144); experiment: Compound was tested for the inhibition of [3H]- (U69,593) binding to Opioid receptor kappa 1 in guinea pig brain homogenates; format: tissue-based
T2 sequence (P41144 whole entry): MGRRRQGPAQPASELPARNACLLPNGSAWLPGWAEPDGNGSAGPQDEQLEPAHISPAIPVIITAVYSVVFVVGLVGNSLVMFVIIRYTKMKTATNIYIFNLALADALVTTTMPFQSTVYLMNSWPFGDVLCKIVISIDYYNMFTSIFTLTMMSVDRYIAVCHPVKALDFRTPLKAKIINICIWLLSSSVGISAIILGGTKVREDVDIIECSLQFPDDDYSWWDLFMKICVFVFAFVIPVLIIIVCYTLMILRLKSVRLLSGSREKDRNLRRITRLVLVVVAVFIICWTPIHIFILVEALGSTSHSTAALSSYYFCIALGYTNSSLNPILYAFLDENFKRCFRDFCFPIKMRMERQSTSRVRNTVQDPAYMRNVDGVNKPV

[3] = target: Opioid receptors; mu & delta (Homo sapiens) (UniProt P41143+P35372); experiment: Ratio of binding affinity towards mu receptor to delta receptor.; format: protein assay
Opioid receptors; mu & delta (Homo sapiens), sequence (P35372 whole entry, looked up): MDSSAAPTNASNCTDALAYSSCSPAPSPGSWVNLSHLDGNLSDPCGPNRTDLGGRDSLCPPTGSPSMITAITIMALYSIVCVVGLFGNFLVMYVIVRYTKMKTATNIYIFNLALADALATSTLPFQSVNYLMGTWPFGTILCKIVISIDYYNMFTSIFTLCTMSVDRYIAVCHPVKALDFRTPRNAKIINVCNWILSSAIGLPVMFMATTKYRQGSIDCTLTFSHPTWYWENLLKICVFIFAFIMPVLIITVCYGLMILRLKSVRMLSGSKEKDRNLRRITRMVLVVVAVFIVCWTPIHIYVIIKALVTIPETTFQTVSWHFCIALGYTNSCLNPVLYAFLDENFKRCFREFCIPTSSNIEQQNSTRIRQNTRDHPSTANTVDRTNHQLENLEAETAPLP
Opioid receptors; mu & delta (Homo sapiens), sequence (P41143 whole entry, looked up): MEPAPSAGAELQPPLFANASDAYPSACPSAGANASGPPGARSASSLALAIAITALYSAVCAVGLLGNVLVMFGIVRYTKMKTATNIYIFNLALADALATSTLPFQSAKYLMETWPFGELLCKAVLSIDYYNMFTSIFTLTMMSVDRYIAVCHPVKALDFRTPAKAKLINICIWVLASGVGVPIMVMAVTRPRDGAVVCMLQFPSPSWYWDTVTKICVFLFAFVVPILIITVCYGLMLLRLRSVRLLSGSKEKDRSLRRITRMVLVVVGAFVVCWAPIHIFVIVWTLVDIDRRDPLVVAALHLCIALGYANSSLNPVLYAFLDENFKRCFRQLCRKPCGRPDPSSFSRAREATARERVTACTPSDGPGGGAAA

[4] = target: T2, Kappa-type opioid receptor; experiment: Compound was tested for the inhibition of [3H]- (U69,593) binding to opioid receptor kappa in guinea pig brain homogenates; format: tissue-based
Summary of the method: (§1)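 Guinea pig brain membranes (washed, preincubated 37 °C 30 min to remove endogenous opioids) in 50 mM Tris pH 7.4. Test compound preincubated with membranes 15 min at 25 °C, then 0.9 nM [3H]U69,593 added and incubated 90 min at 25 °C. Nonspecific binding defined with 10 μM U69,593. Filtration, scintillation counting. 12 concentrations, triplicate. IC50 by regression; Ki from saturation-derived KD.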

[5] = target: Mu-type opioid receptor (Cavia porcellus) (UniProt P97266); experiment: Ratio of binding affinity towards opioid receptor mu to opioid receptor delta
Mu-type opioid receptor (Cavia porcellus), sequence (P97266 whole entry): as the sequence (P97266 whole entry) above

Mu-type opioid receptor [6] = target: T1, Mu-type opioid receptor; experiment: Compound was tested for the inhibition of [3H]- [D-Ala2, N-MePhe4, Gly5-ol]-enkephalin (DAMGO) binding to opioid receptor mu in guinea pig brain homogenates; format: tissue-based
Summary of the method: as §1, with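 “0.6” for “0.9”, “[3H]DAMGO” for “[3H]U69,593”, “75” for “90”, “5” for “10”, “DAMGO.” for “U69,593.”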

SMILES | Ki (Mu-type opioid receptor [1]) [µM] | Ki [2] [µM] | Ratio [3] | Ki [4] [µM] | Ratio [5] | Ki (Mu-type opioid receptor [6]) [µM]
CC1(C)SSC[C@H](NC(=O)[C@@H](N)Cc2ccc(O)cc2)C(=O)N[C@@H](Cc2ccc(O)cc2)C(=O)N[C@@H]1C(=O)O (H-YCY[Pen]-OH; disulfide 2-4) | 3.45 | > 10 | 135 | – | – | –
CC1(C)SSC[C@H](NC(=O)[C@@H](N)Cc2ccc(O)cc2)C(=O)N[C@@H](Cc2ccccc2F)C(=O)N[C@@H]1C(=O)O (H-YC[Phe(2-F)][Pen]-OH; disulfide 2-4) | – | – | – | > 10 | 28.1 | 0.0919
CC1(C)SSC[C@H](NC(=O)[C@@H](N)Cc2ccc(O)cc2)C(=O)N[C@@H](Cc2cccc(F)c2)C(=O)N[C@@H]1C(=O)O (H-YC[Phe(3-F)][Pen]-OH; disulfide 2-4) | – | – | – | > 10 | 19.2 | 0.0555
CC1(C)SSC[C@H](NC(=O)[C@@H](N)Cc2ccc(O)cc2)C(=O)N[C@@H](Cc2ccc(Cl)cc2)C(=O)N[C@@H]1C(=O)O (H-YC[Phe(4-Cl)][Pen]-OH; disulfide 2-4) | – | – | – | 10 | 334 | 0.327
CC1(C)SSC[C@H](NC(=O)[C@@H](N)Cc2ccc(O)cc2)C(=O)N[C@@H](Cc2ccc(F)cc2)C(=O)N[C@@H]1C(=O)O (H-YC[Phe(4-F)][Pen]-OH; disulfide 2-4) | 0.161 | > 10 | 146 | – | – | –
Cc1ccc(C[C@@H]2NC(=O)[C@@H](NC(=O)[C@@H](N)Cc3ccc(O)cc3)CSSC(C)(C)[C@@H](C(=O)O)NC2=O)cc1 (H-YC[Phe(4-Me)][Pen]-OH; disulfide 2-4) | – | – | – | > 10 | 325 | 1.75
CC1(C)SSC[C@H](NC(=O)[C@@H](N)Cc2ccc(O)cc2)C(=O)N[C@@H](Cc2ccc([N+](=O)[O-])cc2)C(=O)N[C@@H]1C(=O)O (H-YC[Phe(4-NO2)][Pen]-OH; disulfide 2-4) | 0.137 | > 10 | 82.5 | – | – | –
CC(C)(C)c1ccc(C[C@@H]2NC(=O)[C@@H](NC(=O)[C@@H](N)Cc3ccc(O)cc3)CSSC(C)(C)[C@@H](C(=O)O)NC2=O)cc1 (H-YC[Phe(4-tBu)][Pen]-OH; disulfide 2-4) | 10 | > 10 | 15 | > 10 | 270 | 10
CC1(C)SSC[C@H](NC(=O)[C@@H](N)Cc2ccc(O)cc2)C(=O)N[C@@H](Cc2cccc(O)c2)C(=O)N[C@@H]1C(=O)O (H-YC[mTyr][Pen]-OH; disulfide 2-4) | 3.4 | > 10 | 22.3 | > 10 | 76.6 | 0.712
